ChEMBL document CHEMBL5038678, “Stereochemical Effects on the Antimicrobial Properties of Tetrasubstituted 2,5-Diketopiperazines” (ACS Med Chem Lett, 2022)
In brackets after ≈: the same amount, converted by molar mass. Where a SMILES comes first, the peptide text is derived from it. Bridges are numbered along the chain shown (N, C = ends). [ ]: non-standard residue; d: D form. The star is where a group is joined. X1 = CC[C@H](C)CCCCC(=O)*; Dab = NCC[C@H](N)C(=O)O

What was measured:
[1] = Cytotoxicity against NHDF cells assessed as reduction in cell viability measured after 24 hrs by MTT assay; assay type: toxicity, cell-based; conditions: human, read-out: LD50
Summary of the method: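 Adherent normal human dermal fibroblasts were read by MTT against a DMSO vehicle control. Viability is expressed as percent of untreated controls. At least three independent biological replicates were run, with each concentration in technical duplicate.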

[2] = system: Enterococcus faecalis; assay: Antibacterial activity against Enterococcus faecalis ATCC 29212 assessed as reduction in bacterial growth after 18 hrs by CLSI based broth microdilution assay; assay type: functional
Summary of the method: (§1)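 CLSI broth microdilution for MIC (with MBC) in polypropylene microtiter plates, inoculum ~5 × 10^5 CFU/mL. Run independently on three occasions. The reported MIC is the lowest concentration on which all three biological replicates agreed.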

[3] = system: Aspergillus fumigatus; assay: Antifungal activity against Aspergillus fumigatus SVB-F136 assessed as fungal growth inhibition after 48 hrs by CLSI protocol based microbroth dilution method; assay type: functional
Summary of the method: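 Filamentous fungus tested by CLSI broth microdilution with final inoculum 0.4 × 10^4 to 5 × 10^4 CFU/mL. Three independent biological replicates; MIC is the lowest concentration at which all three agreed.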

[4] = system: Enterococcus faecium; assay: Antibacterial activity against vancomycin-resistant Enterococcus faecium RBWH1 assessed as reduction in bacterial growth after 18 hrs by CLSI based broth microdilution assay; conditions: RBWH1, 18 h
[5] = system: Cyberlindnera jadinii; assay: Antifungal activity against Candida utilis SVB-Y1 assessed as reduction in fungal growth after 48 hrs by CLSI based broth microdilution assay; assay type: functional; conditions: Williopsis jadinii
Summary of the method: (§2)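 Yeast susceptibility by CLSI broth microdilution (M27), final inoculum 0.5 × 10^3 to 2.5 × 10^3 CFU/mL. Run independently on three occasions; MIC reported as the lowest concentration giving agreement across all three biological replicates.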

[6] = system: Acinetobacter baumannii; assay: Antibacterial activity against multi-drug resistant Acinetobacter baumannii AB5075 assessed as reduction in bacterial growth after 18 hrs by CLSI based broth microdilution assay; assay type: functional; summary of the method: as §1
[7] = system: Candida albicans; assay: Antifungal activity against Candida albicans SC5314 assessed as reduction in fungal growth incubated for 48 hrs by CLSI based broth microdilution assay; assay type: functional; summary of the method: as §2
[8] = system: Streptococcus pyogenes; assay: Antibacterial activity against macrolide- and tetracycline-resistant Streptococcus pyogenes HKU16 assessed as reduction in bacterial growth after 18 hrs by CLSI based broth microdilution assay; assay type: functional; summary of the method: as §1
[9] = system: Staphylococcus aureus; assay: Antibacterial activity against methicillin-resistant Staphylococcus aureus USA 300 assessed as reduction in bacterial growth after 18 hrs by CLSI based broth microdilution assay; assay type: functional; summary of the method: as §1
[10] = system: Streptococcus pneumoniae; assay: Antibacterial activity against Streptococcus pneumoniae ATCC 49619 assessed as reduction in bacterial growth after 18 hrs by CLSI based broth microdilution assay; assay type: functional
[11] = system: Staphylococcus aureus; assay: Antibacterial activity against Staphylococcus aureus ATCC 25923 assessed as reduction in bacterial growth after 18 hrs by CLSI based broth microdilution assay; assay type: functional; summary of the method: as §1
[12] = system: Pseudomonas aeruginosa; assay: Antibacterial activity against Pseudomonas aeruginosa SVB-B9 assessed as reduction in bacterial growth after 18 hrs by CLSI based broth microdilution assay; assay type: functional
[13] = system: Klebsiella pneumoniae; assay: Antibacterial activity against Klebsiella pneumoniae MS6671 assessed as reduction in bacterial growth after 18 hrs by CLSI based broth microdilution assay; assay type: functional
[14] = system: Escherichia coli; assay: Antibacterial activity against multi-drug resistant Escherichia coli MS8345 assessed as reduction in bacterial growth after 18 hrs by CLSI based broth microdilution assay; assay type: functional; summary of the method: as §1
[15] = system: Acinetobacter baumannii; assay: Antibacterial activity against Acinetobacter baumannii ATCC 19606 assessed as reduction in bacterial growth after 18 hrs by CLSI based broth microdilution assay; assay type: functional
[16] = system: Escherichia coli; assay: Antibacterial activity against Escherichia coli ATCC 25922 assessed as reduction in bacterial growth after 18 hrs by CLSI based broth microdilution assay; assay type: functional; summary of the method: as §1

Compound	CC50 at 24 h [1]	MIC [2]	MIC [3]	MIC [4]	MIC [5]	MIC [6]	MIC [7]	MIC [8]	MIC [9]	MIC [10]	MIC [11]	MIC [12]	MIC [13]	MIC [14]	MIC [15]	MIC [16]
N=C(N)NCCC[C@@H]1C(=O)N(Cc2ccc(-c3ccccc3)cc2)[C@@H](CCCNC(=N)N)C(=O)N1Cc1ccc(-c2ccccc2)cc1	175 µM	16 µM (≈ 10.3 µg/mL)	64 µM (≈ 41.3 µg/mL)	8 µM (≈ 5.16 µg/mL)	2 µM (≈ 1.29 µg/mL)	> 64 µM	8 µM (≈ 5.16 µg/mL)	16 µM (≈ 10.3 µg/mL)	4 µM (≈ 2.58 µg/mL)	16 µM (≈ 10.3 µg/mL)	4 µM (≈ 2.58 µg/mL)	64 µM (≈ 41.3 µg/mL)	> 64 µM	> 64 µM	> 64 µM	64 µM (≈ 41.3 µg/mL)
N=C(N)NCCC[C@H]1C(=O)N(Cc2ccc(-c3ccccc3)cc2)[C@@H](CCCNC(=N)N)C(=O)N1Cc1ccc(-c2ccccc2)cc1	63 µM	2 µM (≈ 1.29 µg/mL)	8 µM (≈ 5.16 µg/mL)	8 µM (≈ 5.16 µg/mL)	4 µM (≈ 2.58 µg/mL)	16 µM (≈ 10.3 µg/mL)	4 µM (≈ 2.58 µg/mL)	8 µM (≈ 5.16 µg/mL)	4 µM (≈ 2.58 µg/mL)	8 µM (≈ 5.16 µg/mL)	4 µM (≈ 2.58 µg/mL)	8 µM (≈ 5.16 µg/mL)	32 µM (≈ 20.6 µg/mL)	8 µM (≈ 5.16 µg/mL)	64 µM (≈ 41.3 µg/mL)	8 µM (≈ 5.16 µg/mL)
N=C(N)NCCC[C@H]1C(=O)N(Cc2ccccc2)[C@@H](CCCNC(=N)N)C(=O)N1Cc1ccccc1	> 512 µM	> 64 µM	> 64 µM	> 64 µM	> 64 µM	> 64 µM	> 64 µM	64 µM (≈ 31.5 µg/mL)	> 64 µM	> 64 µM	> 64 µM	> 64 µM	> 64 µM	> 64 µM	> 64 µM	> 64 µM
N=C(N)NCCC[C@@H]1C(=O)N(Cc2ccc(-c3ccccc3)cc2)[C@H](CCCNC(=N)N)C(=O)N1Cc1ccc(-c2ccccc2)cc1	99 µM	4 µM (≈ 2.58 µg/mL)	8 µM (≈ 5.16 µg/mL)	4 µM (≈ 2.58 µg/mL)	4 µM (≈ 2.58 µg/mL)	32 µM (≈ 20.6 µg/mL)	2 µM (≈ 1.29 µg/mL)	8 µM (≈ 5.16 µg/mL)	4 µM (≈ 2.58 µg/mL)	8 µM (≈ 5.16 µg/mL)	4 µM (≈ 2.58 µg/mL)	8 µM (≈ 5.16 µg/mL)	64 µM (≈ 41.3 µg/mL)	16 µM (≈ 10.3 µg/mL)	64 µM (≈ 41.3 µg/mL)	8 µM (≈ 5.16 µg/mL)
NCCC[C@H]1C(=O)N(Cc2ccc(-c3ccccc3)cc2)[C@@H](CCCN)C(=O)N1Cc1ccc(-c2ccccc2)cc1	30 µM	8 µM (≈ 4.49 µg/mL)	32 µM (≈ 17.9 µg/mL)	8 µM (≈ 4.49 µg/mL)	32 µM (≈ 17.9 µg/mL)	32 µM (≈ 17.9 µg/mL)	64 µM (≈ 35.9 µg/mL)	8 µM (≈ 4.49 µg/mL)	4 µM (≈ 2.24 µg/mL)	8 µM (≈ 4.49 µg/mL)	4 µM (≈ 2.24 µg/mL)	–	8 µM (≈ 4.49 µg/mL)	16 µM (≈ 8.97 µg/mL)	64 µM (≈ 35.9 µg/mL)	16 µM (≈ 8.97 µg/mL)
CC[C@H](C)CCCCC(=O)N[C@@H](CCN)C(=O)N[C@H](C(=O)N[C@@H](CCN)C(=O)N[C@H]1CCNC(=O)[C@H]([C@@H](C)O)NC(=O)[C@H](CCN)NC(=O)[C@H](CCN)NC(=O)[C@H](CC(C)C)NC(=O)[C@@H](Cc2ccccc2)NC(=O)[C@H](CCN)NC1=O)[C@@H](C)O (X1-[Dab]T[Dab][Dab][Dab][dF]L[Dab][Dab]T; lactam 4-C)	> 512 µM	8 µM (≈ 9.63 µg/mL)	–	> 64 µM	–	0.25 µM (≈ 0.301 µg/mL)	–	32 µM (≈ 38.5 µg/mL)	32 µM (≈ 38.5 µg/mL)	8 µM (≈ 9.63 µg/mL)	64 µM (≈ 77 µg/mL)	–	16 µM (≈ 19.3 µg/mL)	4 µM (≈ 4.81 µg/mL)	1 µM (≈ 1.2 µg/mL)	0.25 µM (≈ 0.301 µg/mL)
CC1(C)S[C@@H]2[C@H](NC(=O)[C@H](N)c3ccc(O)cc3)C(=O)N2[C@H]1C(=O)O [AMOXICILLIN]	> 512 µM	8 µM (≈ 2.92 µg/mL)	–	64 µM (≈ 23.4 µg/mL)	–	–	–	0.25 µM (≈ 0.0914 µg/mL)	> 64 µM	0.5 µM (≈ 0.183 µg/mL)	1 µM (≈ 0.365 µg/mL)	> 64 µM	–	–	–	16 µM (≈ 5.85 µg/mL)
C[C@@H]1[C@H](O)[C@@H](C)/C=C/C=C/C=C/C=C/C=C/C=C/C=C/[C@H](O[C@@H]2O[C@H](C)[C@@H](O)[C@H](N)[C@@H]2O)C[C@@H]2O[C@](O)(C[C@@H](O)C[C@@H](O)[C@H](O)CC[C@@H](O)C[C@@H](O)CC(=O)O[C@H]1C)C[C@H](O)[C@H]2C(=O)O [AMPHOTERICIN B]	–	–	4 µM (≈ 3.7 µg/mL)	–	2 µM (≈ 1.85 µg/mL)	–	1 µM (≈ 0.924 µg/mL)	–	–	–	–	–	–	–	–	–
